Experimental data taken from article PMC7770080 (Biochemical pharmacology, 2020).
Where two headings read alike, the source gives them in different places. Values belong to the compound of their own block, whether it stands above or below them.

Key:
[1] = system: C. difficile strain 630 spores; experiment: Prevention of murine CDI after C. difficile spore challenge; format: in vivo, mice; settings: 50 mg/kg oral gavage, three doses; for Time to clinical endpoint: clinical endpoint > 6 on CDI severity scale; for CDI signs in spore-challenged mice: 10^8 CFU spores
[2] = Fecal excretion of CamSA and mSA after oral CamSA in cpx and non-cpx mice; format: in vivo
[3] = CamSA and mSA in liver, blood, kidney and chyme after oral CamSA; format: in vivo, mice; settings: for Highest concentration found in the liver: 50 mg/kg oral CamSA, calculated; for Amount recovered from chyme as fraction of total dosed CamSA: all five time points together; for Total administered CamSA recovered from feces, organs and chyme: semi-quantitative
[4] = Interaction with cholestyramine resin in vitro and recovery from the resin; format: physicochemical; settings: for Binding to cholestyramine resin in vitro: 20 mg/ml cholestyramine, overnight, 37°C
C. difficile spores [5] = experiment: In vitro C. difficile spore germination assay; format: cell-based, Clostridioides difficile
CYP3A4 = CYP3A4 (Homo sapiens, UniProt P08684); experiment: Vivid CYP3A4 Green screening assay with P450 BACULOSOMES
[6] = system: murine GI microbiota (feces); experiment: Metabolism of CamSA by fecal microbiota; format: in vitro ADME, mice
[7] = Effect of cholestyramine feed on CamSA in liver of cpx mice; format: in vivo; settings: 22 hours post-CamSA
Outline: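 Cefoperazone-treated mice, individually housed, were fed chow with 4% w/w (n=3) or 0% w/w (n=4) cholestyramine from 24 h before test compound dosing until the end. At 22 h post-dose, livers with attached gallbladders were harvested, stored at −20 °C, then homogenised. Acetonitrile was added to precipitate protein, and samples were centrifuged and filtered (0.2 μm). Analysis was by RP-HPLC-MS on a PSDVB column with isocratic 40% ACN, 5 mM ammonium acetate, 0.1% formic acid.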

C. difficile spores [8] = settings: in vitro and in vivo; cited from earlier work
C. difficile [9] = settings: cited from earlier work
Bifidobacterium longum = settings: 24 hours, pure culture; cited from earlier work
Lactobacillus gasseri = settings: 24 hours, pure culture; cited from earlier work
[10] = 24 hours, both conditions; cited from earlier work
Caco-2 monolayers = settings: cited from earlier work
C. difficile [11] = settings: cited from earlier work; remark: listed apart in the source

CYP3A4, sequence (P08684 whole entry): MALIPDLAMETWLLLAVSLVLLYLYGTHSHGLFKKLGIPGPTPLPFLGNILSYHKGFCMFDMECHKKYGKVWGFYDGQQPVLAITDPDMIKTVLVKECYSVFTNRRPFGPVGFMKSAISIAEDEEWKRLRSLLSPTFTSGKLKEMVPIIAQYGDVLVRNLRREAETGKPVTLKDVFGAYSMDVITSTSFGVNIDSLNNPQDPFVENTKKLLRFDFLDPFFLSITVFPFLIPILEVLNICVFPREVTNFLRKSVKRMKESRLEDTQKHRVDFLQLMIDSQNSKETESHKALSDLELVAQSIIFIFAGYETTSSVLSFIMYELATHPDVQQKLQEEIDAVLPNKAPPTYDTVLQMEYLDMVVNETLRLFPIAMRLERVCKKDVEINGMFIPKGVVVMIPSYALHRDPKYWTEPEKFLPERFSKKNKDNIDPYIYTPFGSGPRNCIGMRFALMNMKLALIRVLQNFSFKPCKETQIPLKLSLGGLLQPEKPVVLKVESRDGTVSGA

Detection in feces ([2]; cpx mice, any time point): not observed | Amount recovered from feces relative to CamSA from the same animals (higher) ([2]; non-cpx mice): approximately 40 fold | Time of first large peak in feces ([2]; non-cpx mice, after CamSA administration): ≤ 12 h | Highest concentration found in the liver [3]: approximately 20 μM | Detection in kidney ([3]; cpx mice): detected | Detection in blood ([3]; cpx mice, any time point): unable to detect | Amount recovered from chyme relative to amount recovered from feces ([3]; non-cpx mice): about 85% | Amount recovered from chyme as fraction of total dosed CamSA ([3]; non-cpx mice, detected as mSA): 13% | Binding to cholestyramine resin in vitro [4]: bound completely | Reversibility of binding to cholestyramine ([4]; stripping under strong acidic conditions): irreversible | IC50 (CYP3A4): 17.5 ± 1.1 mM
SMILES: Nc1cccc(S(=O)(=O)O)c1 [mSA, metanilic acid]
Time to clinical endpoint [1]: ≤ 48 hours post-challenge | Detection in blood ([3]; non-cpx mice): only detected in blood at the 22-hour time point | Detection in kidney ([3]; non-cpx mice): only detected in kidney at the 12-hour time point | Effect on C. difficile spore germination in vitro (C. difficile spores [5]): neither induced nor inhibited

SMILES: C[C@H](CCC(=O)Nc1cccc(S(=O)(=O)O)c1)[C@H]1CC[C@H]2[C@@H]3CC[C@@H]4C[C@H](O)CC[C@]4(C)[C@H]3C[C@H](O)[C@]12C [7-deoxy-CamSA]
CDI signs in spore-challenged mice [1]: only moderate CDI signs

SMILES: C[C@H](CCC(=O)[O-])[C@H]1CC[C@H]2[C@@H]3[C@H](O)C[C@@H]4C[C@H](O)CC[C@]4(C)[C@H]3C[C@H](O)[C@]12C.[Na+] [cholate, Sodium cholate, reference compound]
Time to clinical endpoint [1]: ≤ 48 hours post-challenge | Effect on C. difficile spore germination in vitro (C. difficile spores [5]): could stimulate spore germination

SMILES: C[C@H](CCC(=O)Nc1cccc(S(=O)(=O)O)c1)[C@H]1CC[C@H]2[C@@H]3[C@H](O)C[C@@H]4C[C@H](O)CC[C@]4(C)[C@H]3C[C@H](O)[C@]12C [CamSA]
Hydrolysis of CamSA to cholate and mSA ([6]; GI microbiota of mice not treated with antibiotics): slowly hydrolyzed | Degradation of CamSA by recovered microbiota ([6]; feces collected one week after last antibiotic dose, data not shown): degraded CamSA at a similar rate as feces from animals that had never received antibiotics | CDI signs in spore-challenged mice [1]: little to no signs of CDI | Retention of intact compound in the animal ([2]; antibiotic-treated mouse): 7 days post-administration | Start of CamSA excretion in feces ([2]; cpx mice): around 6 hours post-administration | Time of second fecal excretion maximum ([2]; cpx mice): 32 hours post-administration | Fraction of total dosed CamSA recovered from feces ([2]; cpx mice, 50 mg/kg oral, over a week): approximately 30% | Detection in feces ([2]; non-cpx mice): low levels of intact CamSA | Maximum amount recovered from feces at a single time point relative to cpx mice ([2]; non-cpx mice): four-fold lower | Fraction of total dosed drug recovered from feces, mSA plus CamSA ([2]; non-cpx mice, 50 mg/kg oral, over a week): approximately 15% | Highest concentration found in the liver [3]: approximately 140 μM | Total administered CamSA recovered from feces, organs and chyme ([3]; cpx animals): approximately 40% | Detection in kidney ([3]; cpx mice): negligible amounts | Total amount recovered from liver relative to feces (less) ([3]; cpx mice): approximately 10 fold | Amount recovered from chyme as fraction of total dosed CamSA ([3]; cpx mice): 10% | Detection in blood ([3]; cpx mice, any time point): unable to detect | Time of peak hepatic concentration ([3]; cpx mice, one animal per time point): 22 h | CamSA and mSA recovered from chyme relative to blood (higher) ([3]; mouse, in vivo): 300 fold | CamSA and mSA recovered from chyme relative to other organs (higher) ([3]; mouse, in vivo): at least 10 fold | Total administered CamSA recovered from feces, organs and chyme ([3]; non-cpx animals): ~25% | Detection in blood ([3]; non-cpx mice): not detected | Total combined CamSA and mSA recovered from liver relative to feces (less) ([3]; non-cpx mice): approximately 10 fold | Binding to cholestyramine resin in vitro [4]: nearly complete sequestration | Recovery from cholestyramine resin ([4]; 0.5 N aqueous HCl, absence of feces): less than 1% | Recovery from cholestyramine resin ([4]; 0.5 N ethanolic HCl, absence of feces): up to 75% | Recovery from cholestyramine resin ([4]; 0.5 N ethanolic HCl, presence of fecal matter): less than 10% | Detection in liver ([7]; 0% cholestyramine feed): detected CamSA from liver samples from three of the four mice | Detection in liver ([7]; 4% cholestyramine feed): unable to detect | Effect on taurocholate-mediated C. difficile spore germination (C. difficile spores [8]): potent inhibitor | Effect on mean time of death of infected animals (C. difficile [9]; CamSA alone): double the mean time of death | Prevention of CDI onset (C. difficile [9]; CamSA alone): unable to prevent the onset of CDI | Hamsters protected, no CDI symptoms a month post-challenge (C. difficile [9]; CamSA with sub-clinical doses of vancomycin): 70% | CamSA hydrolyzed (Bifidobacterium longum): approximately 80% | CamSA hydrolyzed (Lactobacillus gasseri): approximately 80% | Degradation in artificial gastric or intestinal juices [10]: no CamSA degradation was observed | Intestinal permeability (Caco-2 monolayers): limited intestinal permeability | Acute toxicity (C. difficile [11]; CamSA-treated mice): did not indicate any signs of acute toxicity or damage to GI tissue | Prevention of CDI symptoms (C. difficile [11]; single 50 mg/kg dose): completely prevent CDI symptoms | IC50 (CYP3A4; read-out: IC50 on CYP3A4 activity, assuming inhibition of CYP3A4, triplicate): 0.62 ± 0.11 mM

SMILES: C[C@H](CCC(=O)Nc1cccc(S(=O)(=O)O)c1)[C@H]1CC[C@H]2[C@@H]3[C@H](O)C[C@@H]4C[C@H](O)CC[C@]4(C)[C@H]3CC[C@]12C [12-deoxy-CamSA]
CDI severity score [1]: > 6 | Time to clinical endpoint [1]: 48 hours post-challenge
